In one test the target is Coagulation factor X (Homo sapiens, UniProt P00742). As to the kind of experiment: Binding affinity against human coagulation factor Xa. An outline of the steps:
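Human fXa at 100 pM final with Pefachrome-FXA substrate, in 100 mM phosphate buffer with 0.1% bovine serum albumin at pH 7.4. Compounds were taken from Me₂SO stocks into the buffer.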

A further test deals with Serine protease 1 (Homo sapiens, UniProt P07477). As to the kind of experiment: Binding affinity against human trypsin. An outline of the steps:
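Human trypsin at 1 nM final with Pefachrome-TRY chromogenic substrate, in 100 mM phosphate, 0.1% bovine serum albumin, pH 7.4. Test compounds were dissolved in Me₂SO and diluted into the assay buffer. The read-out was the optical density increase at 405 from substrate cleavage.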

A further test has as its target Prothrombin (Homo sapiens, UniProt P00734). As to the kind of experiment: Affinity for human thrombin. An outline of the steps: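 Chromogenic assay with 1 nM human thrombin and Pefachrome-TH substrate, in 100 mM phosphate buffer with 0.1% bovine serum albumin at pH 7.4. Compounds were dissolved in Me₂SO and diluted into the buffer. Hydrolysis was followed as the rise in optical density at 405 on a microplate reader.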

“And” between values parts separate entries of the source, which are not always exact repeats. Equal entries are not always repeated.

Chain of Serine protease 1 (P07477 whole entry): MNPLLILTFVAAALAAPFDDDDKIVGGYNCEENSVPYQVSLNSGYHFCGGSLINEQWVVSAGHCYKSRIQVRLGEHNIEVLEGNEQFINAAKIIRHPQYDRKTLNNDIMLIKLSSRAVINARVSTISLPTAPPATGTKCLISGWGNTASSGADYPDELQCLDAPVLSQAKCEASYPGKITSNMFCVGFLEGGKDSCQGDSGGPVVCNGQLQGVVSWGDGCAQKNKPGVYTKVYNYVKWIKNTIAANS
Chain of Coagulation factor X (P00742 41-179 limits assumed): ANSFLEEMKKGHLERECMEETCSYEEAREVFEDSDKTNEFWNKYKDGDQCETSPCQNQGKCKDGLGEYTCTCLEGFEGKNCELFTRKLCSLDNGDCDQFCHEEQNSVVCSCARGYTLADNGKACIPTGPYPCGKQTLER
Chain of Coagulation factor X (P00742 235-488 limits assumed): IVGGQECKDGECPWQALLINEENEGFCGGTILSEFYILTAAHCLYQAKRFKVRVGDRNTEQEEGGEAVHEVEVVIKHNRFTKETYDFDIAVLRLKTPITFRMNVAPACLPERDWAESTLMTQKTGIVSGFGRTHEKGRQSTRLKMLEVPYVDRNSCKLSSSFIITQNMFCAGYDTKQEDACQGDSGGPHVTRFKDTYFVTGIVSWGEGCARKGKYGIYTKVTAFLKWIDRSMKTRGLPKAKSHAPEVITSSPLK

Turning to `Cc1ccc(CNC(=O)[C@H](NC(=O)c2cccc(C(=N)N)c2)c2ccccc2)cc1`, the inhibition constant (Ki) was found to be 42 nM at Coagulation factor X and 4900 nM at Serine protease 1.

Regarding `N=C(N)c1cccc(C(=O)N[C@H](Cc2ccccc2)C(=O)NCC2CCC(CN)CC2)c1` (stereo partly specified), the Ki at Coagulation factor X turned out to be 25700 nM; at Serine protease 1, 17400 nM.

As to `N=C(N)c1cccc(C(=O)N[C@H](C(=O)NCC2CCC(CN)CC2)C2CCCCC2)c1` (stereo partly specified), the inhibition constant Ki at Coagulation factor X came out at 7800 nM; on Serine protease 1 it was 3600 nM.

With `CSCC[C@@H](NC(=O)c1cccc(C(=N)N)c1)C(=O)NCC1CCC(CN)CC1` (stereo partly specified), the Ki is 2300 nM on Coagulation factor X and 10000 nM on Serine protease 1.

Take `N=C(N)c1cccc(C(=O)N[C@@H](C(=O)NCCc2ccccc2)c2ccccc2)c1`: the Ki at Coagulation factor X is 850 nM; on Serine protease 1, 3300 nM; at Prothrombin, 3100 nM.

Take `N=C(N)c1cccc(C(=O)N[C@@H](C(=O)N2CCN(C(=O)c3ccccc3)CC2)c2ccccc2)c1`: the inhibition constant (Ki) on Serine protease 1 amounted to 460 nM; at Prothrombin, 7940 nM.

Consider `N=C(N)c1cccc(C(=O)NCC(=O)NCC2CCC(CN)CC2)c1` (stereo unspecified), for which, at Serine protease 1, affinity was put at a Ki of 23000 nM.

On to `N=C(N)c1cccc(C(=O)N[C@@H](C(=O)N2CCC(Cc3ccccc3)CC2)c2ccccc2)c1`, for which the Ki was 30 nM on Coagulation factor X, 650 nM at Serine protease 1 and 1350 nM on Prothrombin.

For `N=C(N)c1cccc(C(=O)N[C@@H](C(=O)NCc2ccc(CN)cc2)c2ccccc2)c1`, the inhibitory constant (Ki) amounted to 500 nM on Coagulation factor X, 4100 nM at Serine protease 1 and 26000 nM at Prothrombin.

On to `N=C(N)c1cccc(C(=O)NC(C(=O)NCC2CCC(CN)CC2)c2ccc(Cl)cc2)c1` (stereo unspecified), for which the Ki was 2500 nM on Coagulation factor X and 6000 nM at Serine protease 1.

On to `N=C(N)c1cccc(C(=O)N[C@@H](C(=O)NCC2CCC(CN)CC2)C2CCCCC2)c1` (stereo partly specified), for which the Ki on Coagulation factor X worked out at 500 nM; on Serine protease 1, 8500 nM.

Regarding `N=C(N)c1cccc(C(=O)NC(C(=O)NCC2CCC(CN)CC2)c2cccc3ccccc23)c1` (stereo unspecified), the inhibition constant (Ki) turned out to be 100 nM at Coagulation factor X and 2100 nM at Serine protease 1.

Consider `N=C(N)c1cccc(C(=O)N[C@@H](C(=O)N2CCN(c3ccc(F)cc3)CC2)c2ccccc2)c1`, for which the Ki worked out at 15 nM on Coagulation factor X, 1260 nM on Serine protease 1 and 3800 nM on Prothrombin.

Consider `COc1ccc(CNC(=O)[C@H](NC(=O)c2cccc(C(=N)N)c2)c2ccccc2)cc1`, for which the results for the Ki at Coagulation factor X, at Serine protease 1 and on Prothrombin were 28 nM, 5500 nM and 2300 nM, respectively.

Consider `N=C(N)c1cccc(C(=O)NC(C(=O)NCC2CCC(CN)CC2)c2cccc(Cl)c2)c1` (stereo in doubt; 9), for which the Ki on Coagulation factor X is 300 nM; on Serine protease 1 it was 3900 nM.

As for `CC(C)[C@H](NC(=O)c1cccc(C(=N)N)c1)C(=O)NCC1CCC(CN)CC1` (stereo partly specified), the inhibition constant Ki is 38000 nM at Coagulation factor X and 12600 nM at Serine protease 1.

As to `CSCC[C@H](NC(=O)c1cccc(C(=N)N)c1)C(=O)NCC1CCC(CN)CC1` (stereo partly specified), the inhibition constant Ki on Coagulation factor X was determined as 10500 nM; at Serine protease 1, 7900 nM.

On to `N=C(N)c1cccc(C(=O)NC(C(=O)NCC2CCC(CN)CC2)c2ccc(-c3ccccc3)cc2)c1` (stereo unspecified), for which the Ki at Coagulation factor X is 800 nM; on Serine protease 1 it was 1100 nM.

For the compound `N=C(N)c1cccc(C(=O)N[C@@H](Cc2ccccc2)C(=O)NCC2CCC(CN)CC2)c1` (stereo partly specified), the Ki on Coagulation factor X was found to be 33900 nM; at Serine protease 1 it was 12600 nM.

For the compound `N=C(N)c1cccc(C(=O)N[C@@H](C(=O)N2CCN(Cc3ccccc3)CC2)c2ccccc2)c1`, the results for the inhibitory constant (Ki) on Coagulation factor X, at Serine protease 1 and on Prothrombin were 120 nM, 2200 nM and 7940 nM, respectively.

As to `N=C(N)c1cccc(C(=O)N[C@@H](C(=O)NCc2ccccc2)c2ccccc2)c1`, the Ki is 910 nM on Coagulation factor X, 5400 nM at Serine protease 1 and 8500 nM on Prothrombin.

For the compound `N=C(N)c1cccc(C(=O)NC(C(=O)NCC2CCC(CN)CC2)c2ccccc2)c1` (stereo unspecified), the inhibitory constant (Ki) on Serine protease 1 is 4500 nM and 5600 nM; at Prothrombin, 6500 nM.

Regarding `N=C(N)c1cccc(C(=O)N[C@@H](C(=O)NCCCc2ccccc2)c2ccccc2)c1`, the Ki on Coagulation factor X was determined as 145 nM; on Serine protease 1 it was 2200 nM.

With `CC(C)[C@@H](NC(=O)c1cccc(C(=N)N)c1)C(=O)NCC1CCC(CN)CC1` (stereo partly specified), the affinity at Serine protease 1, expressed as Ki, was 16200 nM.

Turning to `N=C(N)c1cccc(C(=O)N[C@@H](C(=O)N2CCN(c3ccncc3)CC2)c2ccccc2)c1`, the inhibition constant (Ki) was 13 nM at Coagulation factor X, 560 nM on Serine protease 1 and 17800 nM at Prothrombin.

On to `N=C(N)c1cccc(C(=O)N[C@@H](C(=O)N2CCC(C(=O)c3ccc(F)cc3)CC2)c2ccccc2)c1`, for which the Ki turned out to be 10 nM at Coagulation factor X, 540 nM at Serine protease 1 and 1180 nM at Prothrombin.

As to `N=C(N)c1cccc(C(=O)NC(C(=O)NCC2CCC(CN)CC2)c2cccc(Cl)c2)c1` (stereo in doubt; 11), the inhibitory constant (Ki) turned out to be 300 nM at Coagulation factor X and 5100 nM on Serine protease 1.

For `N=C(N)c1cccc(C(=O)N[C@@H](C(=O)N2CCC(C(=O)c3ccccc3)CC2)c2ccccc2)c1`, the inhibition constant Ki is 320 nM on Serine protease 1 and 1260 nM on Prothrombin.

Turning to `N=C(N)c1cccc(C(=O)N[C@@H](C(=O)N2CCN(c3ccccc3)CC2)c2ccccc2)c1`, the values for the Ki on Coagulation factor X, on Serine protease 1 and on Prothrombin were 16 nM, 340 nM and 1740 nM, respectively.

The term Ki denotes the dissociation constant of the complex between target and ligand, obtained from inhibition or displacement. Low values mean a stronger hold on the target, high ones a looser hold on the target.

For the origin of these results see ChEMBL document CHEMBL1134227, “The design of phenylglycine containing benzamidine carboxamides as potent and selective inhibitors of factor Xa” (Bioorg Med Chem Lett, 2001).
